Assay results reported in ChEMBL document CHEMBL2407075, “Sulphonamido-quinoxalines: search for anticancer agent” (Eur J Med Chem, 2013).

Legend:
Type in all cases: functional
OVCAR-8 = test: Growth inhibition of human OVCAR8 cells assessed as cell growth at 10^-4 M after 48 hrs by sulforhodamine B assay; conditions: OVCAR-8, 48 h, read-out: Activity
U-251 [1] = test: Growth inhibition of human U251 cells assessed as cell growth at 10^-5 M after 48 hrs by sulforhodamine B assay; conditions: U-251, 48 h, read-out: Activity
U-251 [2] = test: Growth inhibition of human U251 cells assessed as cell growth at 10^-6 M after 48 hrs by sulforhodamine B assay; conditions: U-251, 48 h, read-out: Activity
NCI-H226 = test: Growth inhibition of human NCI-H226 cells assessed as cell growth at 10^-6 M after 48 hrs by sulforhodamine B assay; conditions: NCI-H226, 48 h, read-out: Activity
SNB-75 = test: Growth inhibition of human SNB75 cells after 48 hrs by sulforhodamine B assay; conditions: SNB-75, 48 h
In short: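 Five-dose NCI 60 screen at 0.01, 0.1, 1, 10 and 100 µM, 48 h exposure after 24 h preincubation, in RPMI 1640 with 5% FBS and 2 mM glutamine. Fixed with TCA (10% final for adherent cells, 16% for suspension cells), stained with SRB, A515 read. Percent growth uses time-zero (Tz), control and treated plates. GI50, TGI and LC50 are read from the dose-response curves.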

MDA-MB-468 = test: Growth inhibition of human MDA-MB-468 cells at 10 uM after 48 hrs by sulforhodamine B assay; conditions: MDA-MB-468, 48 h, read-out: GI
In short: (§1)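 Single-dose screen at 10 µM across the NCI 60 panel. Cells in RPMI 1640 with 5% FBS and 2 mM L-glutamine, plated at 5000–40,000/well and preincubated 24 h at 37 °C, 5% CO2. Drug in DMSO, 48 h exposure. Fixed with TCA, stained with SRB, A515 read. Percent growth is taken relative to untreated control, and inhibition is 100 minus growth.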

MDA-MB-231 = test: Growth inhibition of human MDA-MB-231 cells at 10 uM after 48 hrs by sulforhodamine B assay; conditions: MDA-MB-231, 48 h, read-out: GI; in short: as §1
PC-3 = test: Growth inhibition of human PC3 cells at 10 uM after 48 hrs by sulforhodamine B assay; conditions: PC-3, 48 h, read-out: GI; in short: as §1
TK-10 = test: Growth inhibition of human TK10 cells at 10 uM after 48 hrs by sulforhodamine B assay; conditions: TK-10, 48 h, read-out: GI; in short: as §1
UO-31 = test: Growth inhibition of human UO31 cells at 10 uM after 48 hrs by sulforhodamine B assay; conditions: UO-31, 48 h, read-out: GI; in short: as §1
RXF 393 = test: Growth inhibition of human RXF393 cells at 10 uM after 48 hrs by sulforhodamine B assay; conditions: RXF 393, 48 h, read-out: GI; in short: as §1
SN12C = test: Growth inhibition of human SN12C cells at 10 uM after 48 hrs by sulforhodamine B assay; conditions: read-out: GI; in short: as §1
A498 = test: Growth inhibition of human A498 cells at 10 uM after 48 hrs by sulforhodamine B assay; conditions: A498, 48 h, read-out: GI
In short: (§2)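 Single-dose NCI-60 prescreen at 10 µM for 48 h at 37 °C and 5% CO2, using cells grown in RPMI 1640 with 5% FBS and 2 mM glutamine. Protein was measured by SRB after TCA fixation: 10% final for adherent lines, 16% for suspension lines. Absorbance was read at 515 nm. Percent growth inhibition was obtained by subtracting percent growth from 100.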

SK-OV-3 = test: Growth inhibition of human SKOV3 cells at 10 uM after 48 hrs by sulforhodamine B assay; conditions: SK-OV-3, 48 h, read-out: GI; in short: as §1
OVCAR-4 = test: Growth inhibition of human OVCAR4 cells at 10 uM after 48 hrs by sulforhodamine B assay; conditions: OVCAR-4, 48 h, read-out: GI; in short: as §1
OVCAR-5 = test: Growth inhibition of human OVCAR5 cells at 10 uM after 48 hrs by sulforhodamine B assay; conditions: OVCAR-5, 48 h, read-out: GI; in short: as §1
UACC-257 = test: Growth inhibition of human UACC257 cells at 10 uM after 48 hrs by sulforhodamine B assay; conditions: UACC-257, 48 h, read-out: GI; in short: as §1
UACC-62 = test: Growth inhibition of human UACC62 cells at 10 uM after 48 hrs by sulforhodamine B assay; conditions: UACC-62, 48 h, read-out: GI; in short: as §1
SK-MEL-2 = test: Growth inhibition of human SK-MEL-2 cells at 10 uM after 48 hrs by sulforhodamine B assay; conditions: SK-MEL-2, 48 h, read-out: GI; in short: as §1
Malme-3M = test: Growth inhibition of human MALME-3M cells at 10 uM after 48 hrs by sulforhodamine B assay; conditions: read-out: GI; in short: as §1
U-251 [3] = test: Growth inhibition of human U251 cells at 10 uM after 48 hrs by sulforhodamine B assay; conditions: U-251, 48 h, read-out: GI; in short: as §1
SNB-19 = test: Growth inhibition of human SNB19 cells at 10 uM after 48 hrs by sulforhodamine B assay; conditions: SNB-19, 48 h, read-out: GI; in short: as §1
SF-295 = test: Growth inhibition of human SF295 cells at 10 uM after 48 hrs by sulforhodamine B assay; conditions: SF-295, 48 h, read-out: GI; in short: as §1
SF-539 = test: Growth inhibition of human SF539 cells at 10 uM after 48 hrs by sulforhodamine B assay; conditions: SF-539, 48 h, read-out: GI; in short: as §1
HT-29 = test: Growth inhibition of human HT-29 cells at 10 uM after 48 hrs by sulforhodamine B assay; conditions: HT-29, 48 h, read-out: GI
In short: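 NCI-60 one-dose primary screen at a single 10 µM concentration. Cells in RPMI 1640 with 5% FBS, preincubated 24 h at 37 °C, 5% CO2. Drug exposure 48 h, then TCA fixation, SRB staining and absorbance at 515 nm. Percent growth calculated against time-zero and untreated control wells, then converted to percent growth inhibition.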

NCI-H522 = test: Growth inhibition of human NCI-H522 cells at 10 uM after 48 hrs by sulforhodamine B assay; conditions: NCI-H522, 48 h, read-out: GI; in short: as §1
COLO 205 = test: Growth inhibition of human COLO205 cells at 10 uM after 48 hrs by sulforhodamine B assay; conditions: COLO 205, 48 h, read-out: GI; in short: as §2
NCI-H460 = test: Growth inhibition of human NCI-H460 cells at 10 uM after 48 hrs by sulforhodamine B assay; conditions: NCI-H460, 48 h, read-out: GI; in short: as §1
RPMI-8226 = test: Growth inhibition of human RPMI8226 cells at 10 uM after 48 hrs by sulforhodamine B assay; conditions: RPMI-8226, 48 h, read-out: GI; in short: as §1
CCRF-CEM = test: Growth inhibition of human CCRF-CEM cells at 10 uM after 48 hrs by sulforhodamine B assay; conditions: read-out: GI; in short: as §2

O=S(=O)(Nc1ccc(Cl)cc1)c1ccc2nc(-c3ccccc3)c(-c3ccccc3)nc2c1
growth at 100 µM (OVCAR-8): 72% | growth at 10 µM (U-251 [1]): -5% | growth at 1 µM (U-251 [2]): 87% | growth at 1 µM (NCI-H226): 101% | GI50 (SNB-75): 2.12 µM | TGI (SNB-75): > 100 µM | CC50 (SNB-75; read-out: LC50 (the source's name)): > 100 µM | inhibition of growth at 10 µM (MDA-MB-468): 76.8% | inhibition of growth at 10 µM (MDA-MB-231): 54.3% | inhibition of growth at 10 µM (PC-3): 60% | inhibition of growth at 10 µM (TK-10): 2.84% | inhibition of growth at 10 µM (UO-31): 29.2% | inhibition of growth at 10 µM (RXF 393): 98.8% | inhibition of growth at 10 µM (SN12C): 26.9% | inhibition of growth at 10 µM (A498): 44.3% | inhibition of growth at 10 µM (SK-OV-3): 18.5% | inhibition of growth at 10 µM (OVCAR-4): 30.3% | inhibition of growth at 10 µM (OVCAR-5): 18.3% | inhibition of growth at 10 µM (UACC-257): 17.9% | inhibition of growth at 10 µM (UACC-62): 30.6% | inhibition of growth at 10 µM (SK-MEL-2): 23.9% | inhibition of growth at 10 µM (Malme-3M): 6.64% | inhibition of growth at 10 µM (U-251 [3]): 39.5% | inhibition of growth at 10 µM (SNB-19): 31.9% | inhibition of growth at 10 µM (SF-295): 40.7% | inhibition of growth at 10 µM (SF-539): 25.9% | inhibition of growth at 10 µM (HT-29): 70.4% | inhibition of growth at 10 µM (NCI-H522): 50.8% | inhibition of growth at 10 µM (COLO 205): 26.6% | inhibition of growth at 10 µM (NCI-H460): 47.1% | inhibition of growth at 10 µM (RPMI-8226): 86% | inhibition of growth at 10 µM (CCRF-CEM): 61.9%
